Only some compounds are listed: those with a hit (about 1.9% of all), similar ones and a draw of the others.
MBD2 inh: inhibitors of MBD2 binding to methylated DNA, primary screen, biochemical, TR-FRET, DNA-binding domain, human. inhibition, % at 4.4 µM. MBD2 binding to methylated oligonucleotide. Methyl-CpG-binding domain protein 2 (Homo sapiens), Q9UBB5. actives 0.31% (n = 370,000); in the data active = inhibition above about 13%
Tn6 DDE FP: inhibitors of Tn6 peptide binding to fibrin DD(E), primary screen, biochemical, fluorescence polarization, human fibrin, Tn6 probe; Fibrin DD(E) TRITC-Tn6 fluorescence polarization displacement; actives 0.21% (n = 370,000); inhibition, % at 8.3 µM;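 active = inhibition above a per-campaign cutoff: mean of compounds within control limits plus 3 SD, cut at about 15% in these data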;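 note: 0% = median of all compound wells on the plate and 100% = blocking peptide control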
DDE Tn7 FP inh: inhibitors of Tn7 peptide binding to fibrin DD(E), primary screen, biochemical, fluorescence polarization, human fibrin, Tn7 probe. FP displacement of FITC-Tn7 peptide from fibrin DD(E); 0% = median of compound wells per plate. inhibition, % at 8.3 µM. actives 0.13% (n = 370,000);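 active = inhibition above the mean of compounds falling within the control limits plus 3 SD of them, cut at about 14% in these data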;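 note: 0% = plate median of compound wells and 100% = 10 µM Aha-Tn7 peptide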
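Assay system: human fibrin DD(E). Input: DD(E) 2 µM final. Medium: Tris buffer with calcium and detergent, pH 7.8. Compound dosing: single point at 8.3 µM. Timing: 10 min plus 3 h, room temperature. Technique: fluorescence polarization of the labelled Tn7 tracer. Read-out: percent inhibition. Replicates: singlicate testing.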
TDP2 inh: human TDP2 enzyme inhibitors, primary screen, biochemical, epi absorbance, recombinant enzyme; T5PNP hydrolysis, p-nitrophenol absorbance 415 nm; Tyrosyl-DNA phosphodiesterase 2 (Homo sapiens), O95551; actives 0.34% (n = 370,000); AID 720702, 2013; inhibition, % at 12.8 µM;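 active = inhibition above the mean of all tested compounds plus 3 SD, set per campaign, cut at about 25% in these data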;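 note: 0% = DMSO with enzyme and 100% = buffer with substrate but no TDP2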
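System – recombinant human TDP2 · Amount – 120 nM TDP2 per well · Buffer or medium – Mg2+-containing Tris-HCl buffer, pH 7.5 · Reagent – T5PNP substrate, 5 mM · Dosing – 12.8 µM single point, 1% DMSO · Incubation – 2 h at 37 °C · Measured by – epi absorbance · Read-out basis – percent inhibition · Benchmarks – high control without enzyme, low control DMSO plus TDP2 · Repeats – singlicate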
LEDGF integ inh: blockers of LEDGF/p75-dependent integrase strand transfer – biochemical, TR-FRET, high throughput, primary screen. HIV-1 integrase (with human LEDGF/p75). TR-FRET IN-LEDGF/p75 DNA integration, Eu/Cy5. inhibition, % at 3.7 µM. actives 0.64% (n = 370,000). AID 743269, 2014;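 active = inhibition above the screen-wide mean plus 3 SD, cut at about 13% in these data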;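 note: signal is the Cy5 over europium emission ratio at 671 and 618 nm; 0% = plate median of compound wells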
UHRF1 binding: UHRF1 methylated DNA binding inhibitors, primary screen, counter-screen for MBD2 inhibitor project, biochemical, TR-FRET, human UHRF1, single concentration. UHRF1 binding to methylated oligo. inhibition, % at 4.4 µM. actives 0.75% (n = 370,000). AID 687016, 2013; in the data active = inhibition above about 21%;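 note: UHRF1 SRA domain binding a hemimethylated CpG hairpin DNA probe; 0% = median of test compound wells and 100% = reference inhibitor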
IN multimer act: HIV-1 IN multimer formation enhancers, counter-screen for LEDGF/p75 integration inhibitor project, biochemical, TR-FRET. shares compounds with LEDGF integ inh. TR-FRET HIV-1 integrase multimerization. activation, % at 7.7 µM. actives 17% (n = 2,000); in the data active = activation above about 8.9%
TRFRET interf: TR-FRET optical interference artefacts, confirmation, artefact control for LEDGF/p75-dependent integration inhibitor project, biochemical, HIV-1 IN multimerization; shares compounds with LEDGF integ inh; TR-FRET optical interference counterscreen; AID 1053135, 2014; inhibition, % at 7.7 µM; 2,000 tested, under 10 active;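 active = inhibition above the mean over all tested compounds plus 3 SD, which no compound reached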;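 note: 0% = integrase with antibodies and DMSO and 100% = antibodies without integrase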
LEDGF integ conf: inhibitors of HIV-1 IN-LEDGF/p75 DNA integration, confirmation, biochemical, TR-FRET | shares compounds with LEDGF integ inh | TR-FRET LEDGF/p75-dependent HIV-1 integration | inhibition, % at 3.7 µM | actives 36% (n = 2,000) | AID 1053136, 2014; in the data active = inhibition above about 14%
Starred values were filed as active, the others as inactive; . = not tested or not shown.

SMILES | MBD2 inh | Tn6 DDE FP | DDE Tn7 FP inh | TDP2 inh | LEDGF integ inh | UHRF1 binding | IN multimer act | TRFRET interf | LEDGF integ conf
COc1ccc(-n2cc(COC(=O)NCCc3ccccc3)nn2)cc1 | 1.2 | 1.5 | -2.4 | 6.8 | 1.8 | 0.6 | . | . | .
CCC/C(=C1/c2ccccc2C(=O)N1c1ccccc1)c1c(C)noc1C | 1.4 | -9.0 | -0.9 | 14.8 | -3.4 | -2.7 | . | . | .
CC1CCCC(C)N1C(=O)COC(=O)Cc1c[nH]c2ccccc12 (centres undefined) | -6.8 | 1.6 | 1.3 | 3.6 | 1.8 | -1.2 | . | . | .
COc1cc(CCC(O)CC(=O)CCc2ccccc2)ccc1O (centres undefined) | 1.1 | -2.9 | -4.7 | 2.6 | 23.3* | -2.7 | 0.6 | -3.0 | -3.1
CCC(C)(C)NC(=O)C(c1cccc(OC)c1OC)N(C(=O)CCC(=O)Nc1cc(C)on1)C(C)C (centres undefined) | -5.3 | 8.2 | -2.1 | 1.0 | 15.9* | 0.0 | -0.6 | 3.2 | -14.2
O=C(c1cccs1)N1CCN(S(=O)(=O)c2cccs2)CC1 | -3.0 | 8.1 | -14.4 | 1.3 | 0.8 | 1.6 | . | . | .
NC(=O)c1c(N)[nH]c(C(=O)c2ccccc2)c1-c1ccc(Cl)cc1Cl | 3.0 | 2.9 | 2.8 | 2.6 | -1.3 | -4.4 | . | . | .
O=c1[nH]c2cc3c(cc2cc1CN(Cc1nnnn1CC1CCCO1)C1CCCCC1)OCO3 (centres undefined) | -6.7 | -9.2 | -1.3 | -14.2 | 18.2* | -7.8 | 1.6 | -5.7 | -2.2
COC(=O)C1=C(C)N(Cc2cccc(C(F)(F)F)c2)C(=NCc2cc(OC)c(OC)c(OC)c2)NC1c1cccc(Cl)c1 (centres undefined) | 0.7 | -2.8 | 7.1 | -3.1 | 0.1 | 0.0 | . | . | .
COc1ccc(CC(=O)O/N=C(\N)Cc2cccc3ccccc23)cc1 | -0.5 | 0.6 | -6.5 | 0.0 | 14.0* | -0.7 | -0.6 | 3.2 | -1.4
CN(C)S(=O)(=O)N1CCN(C(=O)N(c2ccccc2)c2ccccc2)CC1 | 3.0 | 3.7 | -4.7 | -0.2 | 70.7* | 2.6 | -0.2 | 1.0 | -0.5
Cc1cc(C)n2nc(-c3ccsc3-n3c(C)ccc3C)cc2n1 | -0.1 | -2.7 | -8.6 | -1.6 | 24.1* | 0.1 | 4.1 | -20.6 | 20.2*
O=C1CC(c2ccco2)CC(O)=C1C=Nc1cc(Cl)ccc1Cl (centres undefined) | 0.3 | 5.8 | 7.1 | 2.2 | 20.8* | 24.4* | -0.4 | 2.2 | 21.4*
CN(C)CCCNC(=O)C[C@@H]1CC[C@@H]2[C@H](COc3ccc(NC(=O)c4cccc(F)c4)cc3C(=O)N2C)O1 | -3.2 | 11.5 | 2.6 | -1.8 | 0.5 | -0.5 | . | . | .
CCOC(=O)[C@]12CCCCC/C=C\1N(CCc1ccc(Cl)cc1)C(=O)[C@H]2CC(=O)NCc1ccc(OC)c(OC)c1 | -4.9 | 1.3 | -1.0 | 2.2 | 4.7 | -2.4 | . | . | .
O=C(Nc1ccc(-c2cnco2)cc1)c1ccc(F)cc1F | -3.3 | -3.1 | 10.6 | 8.9 | -0.7 | 2.7 | . | . | .
CC(C)(C)NC(=O)C1CCC(CNc2c(N3CCCCC3)c(=O)c2=O)CC1 (centres undefined) | 1.1 | 0.9 | 2.2 | -1.1 | -1.2 | 1.4 | . | . | .

From PubChem
